From PubChem BioAssay
The source made the active and inactive calls.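 The calls were made as follows, unless noted: active = calcium signal cut by more than 3 SD below the full-agonist control yet still positive, in both repeats and the earlier primary screen; inactive = the rest.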

test system: TRPC4 beta (transient receptor potential cation channel C4), mouse; assay: positive allosteric modulators of mouse TRPC4, confirmation, cell-based, Fluo-4, HEK293 TRPC4beta/mu-opioid (AID 2555;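 active = primary screen hit whose calcium fluorescence ratio, in both repeats, exceeds the weak agonist control mean by 3 SD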); conditions: DAMGO EC20, Fluo-4 calcium flux, at 10 µM; stronger effect = higher value

Q: `CN(C)CCCN(Cc1cc2cc3c(cc2[nH]c1=O)OCO3)C(=S)NCc1ccco1` was tested. Which outcome did it give?
A: Its outcome is “inactive”.

Q: `Cc1cc(OCC(=O)Nc2ccc(N3CCN(C)CC3)cc2)ccc1Cl` was tested. Which outcome did it give?
A: Its outcome is “inactive”.

Q: With `O=C(Nc1ccccc1Oc1cccnc1)C1CCCN(Cc2ccc(F)cc2)C1` (stereo not given) as the molecule, how does the outcome read?
A: The outcome was “inactive”.

Q: How did the outcome turn out when `Cc1ncsc1CCOC(=O)c1cccc([N+](=O)[O-])c1` was run?
A: The outcome was “inactive”.

Q: How did the outcome turn out when `N#C/C(=N\Nc1cccc([N+](=O)[O-])c1)C(=O)c1ccc(Br)cc1` was run?
A: Its outcome is “inactive”.

Q: Which outcome does the source give for `CC(NC(=O)c1ccco1)C(c1cccs1)N1CCN(c2ccccc2)CC1` (stereo not given) here?
A: Its outcome is “inactive”.

Q: For `O=C(Cc1ccccc1[N+](=O)[O-])OCc1cccc([N+](=O)[O-])c1`, which outcome is on record?
A: The outcome was “inactive”.

Q: With `CCOc1cc(CNCCCN2CCOCC2)cc(Br)c1OCc1ccccc1Cl` as the molecule, how does the outcome read?
A: Its outcome is “inactive”.

Q: Which outcome does the source give for `O=C(NCCN1CCOCC1)c1cc2sccc2n1Cc1ccc(F)cc1` here?
A: Its outcome is “inactive”.

Q: How did the outcome turn out when `Cn1c(-c2ccc(F)cc2)cnc1NCc1ccc(F)cc1F` was run?
A: The outcome was “inactive”.

Q: Which outcome does the source give for `Cc1[nH]c2ccc(C(=O)OC(C)C(=O)N(C)c3ccccc3)cc2c1C` (stereo not given) here?
A: Its outcome is “inactive”.

Q: For `COc1cc(/C=C2\SC(=O)N(c3ccccc3Cl)C2=O)cc([N+](=O)[O-])c1O`, which outcome is on record?
A: The outcome was “inactive”.

Q: For `Cc1ccc2nc(C)cc(Nc3ccc4c(c3)OCCO4)c2c1`, which outcome is on record?
A: The outcome was “inactive”.

Q: With `CC1CCN(CCCOc2ccc(OCc3ccccc3)cc2)CC1` as the molecule, how does the outcome read?
A: Its outcome is “inactive”.

Q: How did the outcome turn out when `COCCn1c(SCC(=O)c2ccccc2)nc2ccccc2c1=O` was run?
A: The outcome was “inactive”.

Q: How did the outcome turn out when `O=C(c1ccco1)N1CCN(C/C=C/c2ccccc2)CC1` was run?
A: The outcome was “inactive”.

Q: Which outcome does the source give for `Nc1cc(N2CCCCC2)c([N+](=O)[O-])cc1Cl` here?
A: The outcome was “inactive”.

Q: `Cc1cc(Cl)c2oc(C(=O)N(C)Cc3nccn3C)c(C)c2c1` was tested. Which outcome did it give?
A: Its outcome is “inactive”.

Q: For `COc1ccccc1C(=O)Nc1ccc2c(c1)CCCN2C(=O)c1cccs1`, which outcome is on record?
A: The outcome was “inactive”.

Q: Which outcome does the source give for `COCCNc1c2c(nc3ccccc13)CCC2` here?
A: Its outcome is “inactive”.

Q: Which outcome does the source give for `Cc1onc(-c2c(F)cccc2Cl)c1C(=O)N(C)CC(=O)Nc1cccc(F)c1` here?
A: Its outcome is “inactive”.

Q: For `Cc1cc(C)c(S(=O)(=O)c2ccccc2C)c(OCC(C)(C)C)n1`, which outcome is on record?
A: Its outcome is “inactive”.

Q: How did the outcome turn out when `CCCn1c(=O)c2ccccc2n2c(SCCOc3ccccc3)nnc12` was run?
A: The outcome was “inactive”.

Q: `CCOc1ccccc1N(C(=O)c1snc(C(N)=O)c1N)C(C(=O)NCc1ccccc1)c1ccc(O)cc1` (stereo not given) was tested. Which outcome did it give?
A: The outcome was “inactive”.

Q: For `Cc1oc(-c2ccoc2)nc1CN(Cc1ccccc1)CC1CC1`, which outcome is on record?
A: The outcome was “inactive”.

Q: For `CCCN1CN(Cc2ccco2)c2nc3ccccc3n2C1`, which outcome is on record?
A: Its outcome is “inactive”.

Q: `O=C(O)c1ccc(CSc2nc(-c3ccc(Cl)cc3)cc(C(F)(F)F)n2)cc1` was tested. Which outcome did it give?
A: Its outcome is “inactive”.

Q: How did the outcome turn out when `CCCCc1nc2ccccc2c(N)c1CCC` (tested in a mixture with another compound) was run?
A: The outcome was “inactive”.

Q: Which outcome does the source give for `CCOC(=O)c1c(NC(=O)/C=C/C(=O)O)sc(C)c1-c1ccc(C(C)(C)C)cc1` here?
A: Its outcome is “inactive”.

Q: How did the outcome turn out when `C=C(C)Cn1c(SCC)nc2ccccc2c1=O` was run?
A: The outcome was “inactive”.

Q: Which outcome does the source give for `O=C(Nc1ccccc1N1CCN(C(=O)c2ccc(Cl)cc2)CC1)c1cccc([N+](=O)[O-])c1` here?
A: Its outcome is “inactive”.

Q: Which outcome does the source give for `CCOC(=O)C1(CCc2ccccc2)CCN(Cc2ccccn2)CC1` here?
A: The outcome was “inactive”.

Q: Which outcome does the source give for `c1csc(CNc2nc(-c3cccs3)nc3ccccc23)c1` here?
A: Its outcome is “inactive”.

Q: With `O=C(c1cccc(C(=O)N2CCN(c3ccccc3)CC2)c1)N1CCN(c2ccccc2)CC1` as the molecule, how does the outcome read?
A: The outcome was “inactive”.

Q: Which outcome does the source give for `CCCCN(CCCC)/C(N)=N/c1nc(C)cc(C)n1` here?
A: Its outcome is “inactive”.

Q: `O=C(C1CCN(CC2CC=CCC2)CC1)N(CCc1ccccc1)Cc1ccccc1` (stereo not given) was tested. Which outcome did it give?
A: Its outcome is “inactive”.

Q: Which outcome does the source give for `CCOC(=O)c1c(NC(=O)C2CC(Cl)=CCC2C(=O)O)sc2c1CCCCC2` (stereo not given) here?
A: Its outcome is “inactive”.

Q: How did the outcome turn out when `COc1ccc(C)cc1N(C(=O)c1snc(C(N)=O)c1N)C(C(=O)NC1CCCCC1)c1ccc(C)o1` (stereo not given) was run?
A: Its outcome is “inactive”.

Q: How did the outcome turn out when `CCOC(=O)c1c(N)sc(C(O)(C(F)(F)F)C(F)(F)F)c1-c1ccccc1` was run?
A: The outcome was “inactive”.

Q: Which outcome does the source give for `CNc1nc(NCc2ccccc2)c2ccccc2n1` here?
A: The outcome was “inactive”.

biological target: Short transient receptor potential channel 4 (Mus musculus) (UniProt Q9QUQ5); assay: inhibitors of mouse TRPC4 channel, confirmation, cell-based, Fluo4, HEK293 TRPC4beta/mu-opioid (AID 2636); conditions: DAMGO, Fluo4 calcium flux, at 10 µM; stronger effect = higher value
Sequence (Q9QUQ5 whole entry, looked up): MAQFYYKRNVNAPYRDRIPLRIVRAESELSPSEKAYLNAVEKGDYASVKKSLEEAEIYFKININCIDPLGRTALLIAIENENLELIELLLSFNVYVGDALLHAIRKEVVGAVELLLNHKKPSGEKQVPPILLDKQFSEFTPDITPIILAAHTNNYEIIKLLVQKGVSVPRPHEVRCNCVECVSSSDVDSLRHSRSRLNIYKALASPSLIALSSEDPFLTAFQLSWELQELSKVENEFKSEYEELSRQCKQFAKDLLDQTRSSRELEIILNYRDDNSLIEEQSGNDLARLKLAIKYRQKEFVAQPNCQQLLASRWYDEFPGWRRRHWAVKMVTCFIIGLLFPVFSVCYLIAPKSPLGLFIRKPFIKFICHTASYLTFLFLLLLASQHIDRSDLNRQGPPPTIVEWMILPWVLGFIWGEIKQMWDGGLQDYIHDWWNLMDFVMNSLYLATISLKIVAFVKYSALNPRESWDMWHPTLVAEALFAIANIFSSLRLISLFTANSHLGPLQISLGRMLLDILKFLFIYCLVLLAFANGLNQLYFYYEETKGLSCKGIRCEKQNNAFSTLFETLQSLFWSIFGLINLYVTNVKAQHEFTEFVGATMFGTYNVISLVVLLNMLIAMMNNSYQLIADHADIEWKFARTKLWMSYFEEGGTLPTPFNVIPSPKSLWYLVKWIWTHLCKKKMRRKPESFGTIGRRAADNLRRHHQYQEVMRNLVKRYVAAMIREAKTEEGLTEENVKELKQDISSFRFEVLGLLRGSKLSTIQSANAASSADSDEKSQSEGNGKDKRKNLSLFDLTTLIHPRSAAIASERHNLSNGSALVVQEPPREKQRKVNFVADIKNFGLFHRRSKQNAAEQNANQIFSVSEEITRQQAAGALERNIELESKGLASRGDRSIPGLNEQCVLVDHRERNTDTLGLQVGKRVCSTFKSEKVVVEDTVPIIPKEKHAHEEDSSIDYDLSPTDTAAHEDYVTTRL
How it was run: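 test system = TRPC4beta/mu-opioid receptor HEK293 cells | compound dosing = one dose, 10 µM final | times = dye 45 min at room temperature, compound 110 s, submaximal DAMGO 110 s | signal = kinetic fluorescence of Fluo4 calcium-sensitive dye, calcium influx | controls = no-compound wells and DAMGO maximal-stimulus wells | replication = duplicate wells for each compound, averaged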

Q: With `CN(C)CCCN(Cc1cc2cc3c(cc2[nH]c1=O)OCO3)C(=S)NCc1ccco1` as the molecule, how does the inhibition read?
A: The inhibition was 93% (active).

Q: How did the inhibition turn out when `Cc1cc(OCC(=O)Nc2ccc(N3CCN(C)CC3)cc2)ccc1Cl` was run?
A: Its inhibition is 79% (active).

Q: For `O=C(Nc1ccccc1Oc1cccnc1)C1CCCN(Cc2ccc(F)cc2)C1` (stereo not given), which inhibition is on record?
A: The inhibition was 87% (active).

Q: For `Cc1ncsc1CCOC(=O)c1cccc([N+](=O)[O-])c1`, which inhibition is on record?
A: The inhibition was 83% (active).

Q: How did the inhibition turn out when `N#C/C(=N\Nc1cccc([N+](=O)[O-])c1)C(=O)c1ccc(Br)cc1` was run?
A: Its inhibition is 98% (active).

Q: With `CC(NC(=O)c1ccco1)C(c1cccs1)N1CCN(c2ccccc2)CC1` (stereo not given) as the molecule, how does the inhibition read?
A: The inhibition was 98% (active).

Q: How did the inhibition turn out when `O=C(Cc1ccccc1[N+](=O)[O-])OCc1cccc([N+](=O)[O-])c1` was run?
A: The inhibition was 92% (active).

Q: Which inhibition does the source give for `CCOc1cc(CNCCCN2CCOCC2)cc(Br)c1OCc1ccccc1Cl` here?
A: The inhibition was 77% (active).

Q: Which inhibition does the source give for `O=C(NCCN1CCOCC1)c1cc2sccc2n1Cc1ccc(F)cc1` here?
A: Its inhibition is 74% (active).

Q: For `Cn1c(-c2ccc(F)cc2)cnc1NCc1ccc(F)cc1F`, which inhibition is on record?
A: Its inhibition is 88% (active).

Q: Which outcome does the source give for `Cc1[nH]c2ccc(C(=O)OC(C)C(=O)N(C)c3ccccc3)cc2c1C` (stereo not given) here?
A: Its outcome is “inactive”.

Q: Which inhibition does the source give for `COc1cc(/C=C2\SC(=O)N(c3ccccc3Cl)C2=O)cc([N+](=O)[O-])c1O` here?
A: The inhibition was 84% (active).

Q: `Cc1ccc2nc(C)cc(Nc3ccc4c(c3)OCCO4)c2c1` was tested. Which inhibition did it give?
A: Its inhibition is 90% (active).

Q: Which inhibition does the source give for `CC1CCN(CCCOc2ccc(OCc3ccccc3)cc2)CC1` here?
A: Its inhibition is 96% (active).

Q: For `COCCn1c(SCC(=O)c2ccccc2)nc2ccccc2c1=O`, which inhibition is on record?
A: Its inhibition is 91% (active).

Q: With `O=C(c1ccco1)N1CCN(C/C=C/c2ccccc2)CC1` as the molecule, how does the inhibition read?
A: The inhibition was 87% (active).

Q: Which inhibition does the source give for `Nc1cc(N2CCCCC2)c([N+](=O)[O-])cc1Cl` here?
A: The inhibition was 88% (active).

Q: With `Cc1cc(Cl)c2oc(C(=O)N(C)Cc3nccn3C)c(C)c2c1` as the molecule, how does the inhibition read?
A: Its inhibition is 84% (active).

Q: Which outcome does the source give for `COc1ccccc1C(=O)Nc1ccc2c(c1)CCCN2C(=O)c1cccs1` here?
A: The outcome was “inactive”.

Q: With `COCCNc1c2c(nc3ccccc13)CCC2` as the molecule, how does the inhibition read?
A: The inhibition was 100% (active).

Q: `Cc1onc(-c2c(F)cccc2Cl)c1C(=O)N(C)CC(=O)Nc1cccc(F)c1` was tested. Which inhibition did it give?
A: Its inhibition is 84% (active).

Q: `Cc1cc(C)c(S(=O)(=O)c2ccccc2C)c(OCC(C)(C)C)n1` was tested. Which inhibition did it give?
A: Its inhibition is 91% (active).

Q: For `CCCn1c(=O)c2ccccc2n2c(SCCOc3ccccc3)nnc12`, which inhibition is on record?
A: The inhibition was 67% (active).

Q: Which inhibition does the source give for `CCOc1ccccc1N(C(=O)c1snc(C(N)=O)c1N)C(C(=O)NCc1ccccc1)c1ccc(O)cc1` (stereo not given) here?
A: The inhibition was 79% (active).

Q: `Cc1oc(-c2ccoc2)nc1CN(Cc1ccccc1)CC1CC1` was tested. Which inhibition did it give?
A: The inhibition was 95% (active).

Q: `CCCN1CN(Cc2ccco2)c2nc3ccccc3n2C1` was tested. Which inhibition did it give?
A: The inhibition was 96% (active).

Q: For `O=C(O)c1ccc(CSc2nc(-c3ccc(Cl)cc3)cc(C(F)(F)F)n2)cc1`, which inhibition is on record?
A: The inhibition was 77% (active).

Q: `CCCCc1nc2ccccc2c(N)c1CCC` (tested in a mixture with another compound) was tested. Which inhibition did it give?
A: Its inhibition is 96% (active).

Q: How did the outcome turn out when `CCOC(=O)c1c(NC(=O)/C=C/C(=O)O)sc(C)c1-c1ccc(C(C)(C)C)cc1` was run?
A: The outcome was “inactive”.

Q: How did the inhibition turn out when `C=C(C)Cn1c(SCC)nc2ccccc2c1=O` was run?
A: Its inhibition is 96% (active).

Q: For `O=C(Nc1ccccc1N1CCN(C(=O)c2ccc(Cl)cc2)CC1)c1cccc([N+](=O)[O-])c1`, which inhibition is on record?
A: The inhibition was 81% (active).

Q: Which inhibition does the source give for `CCOC(=O)C1(CCc2ccccc2)CCN(Cc2ccccn2)CC1` here?
A: Its inhibition is 88% (active).

Q: With `c1csc(CNc2nc(-c3cccs3)nc3ccccc23)c1` as the molecule, how does the inhibition read?
A: Its inhibition is 78% (active).

Q: Which inhibition does the source give for `O=C(c1cccc(C(=O)N2CCN(c3ccccc3)CC2)c1)N1CCN(c2ccccc2)CC1` here?
A: The inhibition was 92% (active).

Q: How did the outcome turn out when `CCCCN(CCCC)/C(N)=N/c1nc(C)cc(C)n1` was run?
A: The outcome was “inactive”.

Q: `O=C(C1CCN(CC2CC=CCC2)CC1)N(CCc1ccccc1)Cc1ccccc1` (stereo not given) was tested. Which inhibition did it give?
A: The inhibition was 53% (active).

Q: With `CCOC(=O)c1c(NC(=O)C2CC(Cl)=CCC2C(=O)O)sc2c1CCCCC2` (stereo not given) as the molecule, how does the inhibition read?
A: Its inhibition is 96% (active).

Q: With `COc1ccc(C)cc1N(C(=O)c1snc(C(N)=O)c1N)C(C(=O)NC1CCCCC1)c1ccc(C)o1` (stereo not given) as the molecule, how does the inhibition read?
A: The inhibition was 92% (active).

Q: `CCOC(=O)c1c(N)sc(C(O)(C(F)(F)F)C(F)(F)F)c1-c1ccccc1` was tested. Which inhibition did it give?
A: Its inhibition is 66% (active).

Q: How did the outcome turn out when `CNc1nc(NCc2ccccc2)c2ccccc2n1` was run?
A: Its outcome is “inactive”.
